We go through three compounds from publication PMC4887080 (Journal of nuclear medicine : official publication, Society …, 2016).

Series [1] addresses T1, VLA-4 (Mus musculus, UniProt P09055+Q00651). In kind it is in vivo, KaLwRij mouse.
The format of series [2] is in vivo, BALB/c mice. Put shortly:
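BALB/c mice received 0.78 MBq of 64Cu tracer, with sampling at 1, 2, 4, 12, 24 and 48 h. The last group was kept in metabolic cages to collect excreted urine and feces. Time–activity curves for urine excretion and blood clearance were built as percentage injected activity. Urine residence time used a 1-h void assumption.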

Series [3] is described as follows: Human radiation dose estimates extrapolated from mouse biodistribution. In kind it is in vivo, BALB/c mice, scaled to adult human male model. Put shortly:
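64Cu tracer biodistribution in normal BALB/c mice given 0.78 MBq. Organs were collected at 1, 2, 4, 12, 24 and 48 h, and %ID/g was decay-corrected. A final group was housed in metabolic cages to collect urine and feces. Organ residence times (2-h void; 1-h void scenario also run) were scaled to human organ weight for the adult male model. Maximum injection assumes a 50 mGy bladder-wall limit. Mean ± SD.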

Series [4] addresses T1, VLA-4. Nature of the series: PET uptake in tumor-free α4 -/- mice vs wild-type KaLwRij mice. The series is classed as in vivo. Conditions: tumor-free α4 -/- mice compared with age-matched wild-type KaLwRij mice.
For series [5], the system named is human MM cell lines H929, RPMI-8226, OPM2. Kind of series: Flow cytometry binding of LLP2A-Cy5 to human MM cell lines. In kind it is cell-based. A general note: A flow cytometer gives signals particle by particle.
In series [6] the test system is VLA-4-positive 5TGM1-GFP murine myeloma cells. Nature of the series: Flow cytometry binding of LLP2A-Cy5 to 5TGM1-GFP cells. The series is classed as cell-based, mouse. Particulars: coincubated at similar concentrations, P < 0.05.

T1 sequence (Q00651 40-1039 limits assumed): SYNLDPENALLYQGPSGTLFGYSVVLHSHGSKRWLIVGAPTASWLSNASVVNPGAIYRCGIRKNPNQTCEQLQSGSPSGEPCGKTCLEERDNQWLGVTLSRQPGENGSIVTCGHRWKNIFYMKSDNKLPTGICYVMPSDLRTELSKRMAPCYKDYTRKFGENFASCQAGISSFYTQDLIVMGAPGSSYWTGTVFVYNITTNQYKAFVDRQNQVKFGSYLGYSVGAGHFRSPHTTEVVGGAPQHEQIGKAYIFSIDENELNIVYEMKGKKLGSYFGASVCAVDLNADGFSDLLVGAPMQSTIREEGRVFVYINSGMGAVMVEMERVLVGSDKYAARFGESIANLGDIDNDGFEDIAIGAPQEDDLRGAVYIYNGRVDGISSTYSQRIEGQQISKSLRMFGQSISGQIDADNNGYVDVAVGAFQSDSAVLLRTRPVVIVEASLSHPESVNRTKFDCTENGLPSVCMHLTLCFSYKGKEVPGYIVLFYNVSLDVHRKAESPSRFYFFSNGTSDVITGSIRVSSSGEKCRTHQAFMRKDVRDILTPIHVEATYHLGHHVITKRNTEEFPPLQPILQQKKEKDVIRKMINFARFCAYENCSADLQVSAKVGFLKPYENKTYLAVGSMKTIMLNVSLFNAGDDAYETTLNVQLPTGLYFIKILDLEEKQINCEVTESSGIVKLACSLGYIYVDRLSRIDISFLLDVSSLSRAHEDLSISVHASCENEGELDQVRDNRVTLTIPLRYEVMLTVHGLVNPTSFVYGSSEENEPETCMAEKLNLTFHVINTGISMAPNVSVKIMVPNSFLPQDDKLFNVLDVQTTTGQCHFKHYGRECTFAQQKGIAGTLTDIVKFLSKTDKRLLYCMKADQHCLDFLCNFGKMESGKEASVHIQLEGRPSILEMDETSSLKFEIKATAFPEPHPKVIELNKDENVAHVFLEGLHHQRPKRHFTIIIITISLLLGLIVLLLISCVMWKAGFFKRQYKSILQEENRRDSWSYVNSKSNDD
T1 sequence (P09055 21-798): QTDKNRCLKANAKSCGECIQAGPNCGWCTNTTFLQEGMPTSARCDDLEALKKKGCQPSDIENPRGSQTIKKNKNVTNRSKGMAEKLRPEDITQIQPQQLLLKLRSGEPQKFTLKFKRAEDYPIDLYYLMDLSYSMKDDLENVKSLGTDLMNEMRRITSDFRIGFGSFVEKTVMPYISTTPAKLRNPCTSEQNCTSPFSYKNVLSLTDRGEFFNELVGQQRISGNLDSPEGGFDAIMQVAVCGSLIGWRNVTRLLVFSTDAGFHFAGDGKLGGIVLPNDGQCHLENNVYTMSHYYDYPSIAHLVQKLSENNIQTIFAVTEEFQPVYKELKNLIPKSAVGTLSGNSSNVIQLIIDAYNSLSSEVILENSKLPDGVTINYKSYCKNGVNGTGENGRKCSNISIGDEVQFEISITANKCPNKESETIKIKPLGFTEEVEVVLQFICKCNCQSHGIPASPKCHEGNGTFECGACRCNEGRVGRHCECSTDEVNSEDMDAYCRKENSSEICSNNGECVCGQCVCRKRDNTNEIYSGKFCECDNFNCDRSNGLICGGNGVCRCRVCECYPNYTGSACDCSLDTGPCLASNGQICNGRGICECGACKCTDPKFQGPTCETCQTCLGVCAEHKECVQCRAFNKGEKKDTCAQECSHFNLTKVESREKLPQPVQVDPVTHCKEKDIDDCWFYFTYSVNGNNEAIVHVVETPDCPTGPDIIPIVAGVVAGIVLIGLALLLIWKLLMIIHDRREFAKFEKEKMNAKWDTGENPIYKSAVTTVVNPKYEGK

On to “^64Cu-CB-TE1A1P-PEG4-LLP2A [^64Cu-LLP2A]”, for which the “Tumor uptake when coinjected with blocker” value at VLA-4 [1] (coinjected with a 200-fold excess of cold-LLP2A) is “reduced to the background levels”. For the same compound, the Tumor uptake entry on VLA-4 [1] (subcutaneous 5TGM1-GFP model, i.v. injection of 0.48 MBq, PET at 24 h) is “excellent tumor uptake”. In addition, the “Urine excreted, expressed as residence time” value in series [2] (1-h void assumption) came to 14.01 h. In addition, in series [2] (dual-exponential fit of blood time-activity curve, mice), the “Blood clearance half-life, fast component” value was 6 min. Further, in series [2] (urine collected in metabolic cages), the “Residence time from area under the curve of urine data” value was found to be 14.46 h. In addition, in series [3] (1-h bladder-voiding interval), the Bladder dose is 0.094 mGy/MBq and the Red marrow dose is recorded as 0.005 mGy/MBq. Further, in series [3] (as stated in abstract and discussion, void interval not stated), the “Human radiation dose estimate, urinary bladder wall (dose-limiting organ)” value was 0.200 mGy/MBq. Also, in series [3] (as stated in abstract, void interval not stated), the “Human radiation dose estimate, red marrow” value is 0.006 mGy/MBq. The Maximum injection in series [3] (assuming maximum permissible dose of 50 mGy to the bladder wall) is recorded as 532 MBq. Besides, on VLA-4 [4], the “Uptake in the spleen of α4 -/- mice” value was “negligible uptake”.

On to `Cc1ccccc1NC(=O)Nc1ccc(CC(=O)N(C)[C@@H](CC(C)C)C(=O)NCC[C@H](NC(=O)[C@@H]2CCCN2S(=O)(=O)c2cc(Cl)cc(Cl)c2)C(=O)O)cc1` [BIO5192], for which, in series [5], the “Effect on LLP2A-Cy5 cell binding” value is “blocked”.

Take `CCOCc1cc(OC)c(-c2ccc(C[C@H](NC(=O)c3c(F)cccc3F)C(=O)O)cc2)c(OC)c1` [firategrast]: the “Effect of competitor on LLP2A-Cy5 cell binding” value in series [6] is “competitively inhibited”.
